A selection: hits, their analogues and other compounds. The true share with any hit is near 3%.
SENP7 block: inhibitors of human SENP7 protease | Q9BQF6 | recombinant SENP7, Z-RLRGG-aminoluciferin luminescence, 40 min | inhibition, % at 5 µM | 330,000 compounds, 1.5% hits | AID 434973;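 active = inhibition above about 50% at the single test dose, limit read from the data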;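 note: plate controls were DMSO with enzyme for no effect and no enzyme buffer wells for full effect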
Target sequence (Q9BQF6 706-1050 limits assumed): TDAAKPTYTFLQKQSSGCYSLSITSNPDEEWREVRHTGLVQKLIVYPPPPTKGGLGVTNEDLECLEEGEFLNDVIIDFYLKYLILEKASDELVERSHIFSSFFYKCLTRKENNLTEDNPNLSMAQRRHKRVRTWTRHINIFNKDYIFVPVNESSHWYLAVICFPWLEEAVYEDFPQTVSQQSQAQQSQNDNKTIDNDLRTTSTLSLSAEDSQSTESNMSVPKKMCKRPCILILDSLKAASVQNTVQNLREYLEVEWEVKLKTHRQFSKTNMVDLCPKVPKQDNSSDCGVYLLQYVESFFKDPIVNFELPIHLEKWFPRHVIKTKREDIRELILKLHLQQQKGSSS
UBC13 polyUb: blocks human UBC13 polyubiquitin chain formation; P61088; TR-FRET; 330,000 compounds, 0.47% hits; inhibition, % at 20 µM; AID 485273; in the data active = inhibition above about 45%, passing the limit was not always enough
SENP8 block-1: SENP8 (human) protease inhibition. inhibition, % at 20 µM. recombinant SENP8, Nedd8 substrate fluorescence. 360,000 compounds, 0.64% hits. Q96LD8; in the data active = inhibition mostly above about 40%, no sharp cut-off; inactive = mostly below about 27%
Target sequence (Q96LD8 whole entry, looked up): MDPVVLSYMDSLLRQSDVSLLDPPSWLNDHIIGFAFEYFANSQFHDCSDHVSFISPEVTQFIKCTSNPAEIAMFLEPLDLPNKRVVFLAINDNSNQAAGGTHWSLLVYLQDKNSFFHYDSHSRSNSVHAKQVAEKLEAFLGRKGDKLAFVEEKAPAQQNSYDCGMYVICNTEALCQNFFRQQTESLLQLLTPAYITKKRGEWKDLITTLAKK
Apaf-1 inh: inhibitors of human Apaf-1 apoptosome; O14727; 330,000 compounds, 0.71% hits; reconstituted apoptosome caspase-3 activity, DEVD-Rh110 fluorescence; AID 489030; inhibition, % at 20 µM; active = inhibition of at least 40% at 20 µM;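 note: plate controls were DMSO wells for no effect and DEVD-CHO caspase inhibitor wells for full effect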
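detection = Rh110 fluorescence intensity | test system = biochemical Apaf-1 apoptosome reconstitution | also added = cytochrome c and DEVD-Rh110 substrate | schedule = 30 min plus 50 min, RT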
SENP6 inh: SENP6 protease inhibition | Q9GZR1 | Recombinant SENP6 catalytic domain, aminoluciferin luminescence | inhibition, % at 10 µM | 330,000 compounds, 1.8% hits;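 active = inhibition above about 50% at the single tested dose, limit read from the data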;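 note: plate controls were DMSO wells with enzyme for no effect and DMSO wells lacking enzyme for full effect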
SENP8 block-2: SENP8 protease inhibition. Q96LD8. purified SENP8, Z-RLRGG-aminoluciferin cleavage, luminescence. inhibition, % at 10 µM. 330,000 compounds, 1.2% hits; in the data active = inhibition above about 50%
Active calls of the source: *; ? = inconclusive; . = no result shown.

SMILES	SENP7 block	UBC13 polyUb	SENP8 block-1	Apaf-1 inh	SENP6 inh	SENP8 block-2
Cc1cc(O)c(/C=N/Nc2ccc(Cl)cc2)c(=O)o1	56*	-7	-101	11	85*	80*
Cc1[nH]n(-c2ccccc2)c(=O)c1N=Nc1ccc(F)cc1	6	-16	38	10	-3	6
Cc1cccc(/C=N/NC(=O)c2cc(-c3cccnc3)nc3ccccc23)c1	0	-2	2	-6	5	1
CSCCC(NC(=O)c1ccccc1Br)C(=O)NNC(=O)c1ccco1 (centres undefined)	-9	-8	4	-1	-24	-7
O=C(c1cccn2c(=O)c3cc4ccccc4cc3nc12)N1CCN(c2ccccc2)CC1	70*	-58	.	5	45	28
CN1/C(=C\C=C2/SC(=S)NC2=O)C(C)(C)c2ccccc21	3	-428	28	19	-7	-3
N#Cc1c(N)sc(=S)c2c1CCN(Cc1ccccc1)C2	79*	-14	.	96*	94*	96*
NS(=O)(=O)c1ccc(N=Nc2ccc(=O)[nH]c2O)cc1	.	.	64*	.	.	.
CC(OC(=O)c1cccc(-n2cnnn2)c1)C(=O)Nc1ccc(F)c(F)c1F (centres undefined)	.	.	-12	.	.	.
O=C(NN=Cc1ccccc1Cl)c1ccccc1	.	.	20	.	.	.
C[C@H](CO)N1C[C@H](C)[C@@H](CN(C)Cc2ccncc2)Oc2c(NC(=O)Cc3ccccc3)cccc2C1=O	2	2	15	-1	10	5
O=C(CCCCCNC(=O)N1CCn2c1nc1ccccc12)N[C@@H](C(=O)O)c1ccccc1	4	2	36	6	-13	1
Cc1[nH]c(N=Nc2ccccc2)nc1N=Nc1ccccc1	1	-250	68*	13	-31	-6
CC(=O)[C@@H]1[C@@H]2C(=O)N(c3ccc(F)c(Cl)c3)C(=O)[C@@H]2C2c3ccccc3C=CN21 (some centres undefined)	19	-18	.	72*	11	15
c1ccc2oc(-c3ccc(Nc4nc(N5CCOCC5)nc(N5CCOCC5)n4)cc3)nc2c1	.	.	-443	.	.	.
COc1cc(/C=C/c2noc(-c3ccccc3O)n2)ccc1OC(C)=O	19	2	2	-8	12	-10
O=C(NCc1cccc(Cl)c1)c1ccc(CS(=O)Cc2ccc(Cl)cc2)o1 (centres undefined)	-2	2	14	10	-1	-24
Cc1sc2nc(-c3ccco3)oc(=O)c2c1C	5	6	-90	20	-17	-39
CN1CCC(=NOc2ccc([N+](=O)[O-])cc2)CC1	15	-3	16	11	8	11
COC(=O)/C=C1\S/C(=N/N=C/c2ccc(Cl)cc2)NC1=O	19	-76	43*	25	-1	0
O=C1CC2(CCN(C(=O)C3CC(=O)N(c4ccc(F)cc4)C3)CC2)Oc2ccccc21 (centres undefined)	1	2	-85	2	-7	-13
O=C(Nc1ncc([N+](=O)[O-])s1)c1cccc([N+](=O)[O-])c1	101*	-1	29	7	96*	97*
COc1ccc(N=Nc2c(N)nn(C)c2N)cc1	.	.	51*	.	.	.
COC(=O)C(NC(=O)c1ccccc1Cl)(Nc1ncc(S(=O)(=O)c2ccc([N+](=O)[O-])cc2)s1)C(F)(F)F (centres undefined)	-6	-25	25	11	11	-5
O=C(Nc1cccnc1)c1ccc(Br)s1	3	5	12	-10	11	-14
SMILES	SENP7 block	UBC13 polyUb	SENP8 block-1	Apaf-1 inh	SENP6 inh	SENP8 block-2
C#CCn1cnc2c(oc3ccccc32)c1=O	10	-1	6	-5	14	-12
Cc1cccc(NC(=S)NNC(=O)c2ccccc2Br)c1	16	-16	7	3	68*	11
CCCC(=O)NC(c1cccs1)c1cc([N+](=O)[O-])c2cccnc2c1O (centres undefined)	.	.	52*	.	.	.
C#CCOCCOCCOCCNc1nc(N2CCN(C(=O)[C@H](Cc3cc4ccccc4[nH]3)n3cc([C@@H](N)C(C)CC)nn3)CC2)nc(N2CCN(C(=O)[C@H](Cc3cc4ccccc4[nH]3)n3cc([C@@H](N)CC(C)C)nn3)CC2)n1 (some centres undefined)	0	61*	.	32	-23	-12
Nc1[nH]n2c(=O)c3c(nc2c1N=Nc1ccccc1)CCCC3	-4	-210	53*	28	6	3
NC(=O)c1cc(N)ccc1N1CCCC1	22	-14	-397	44*	17	8
CCOc1ccc(Nc2nc(N)c3ccccc3n2)cc1	101*	8	-13	-3	96*	96*
Cc1ccc(S(=O)(=O)Oc2ccc(C(c3c(C)[nH][nH]c3=O)c3c(C)[nH][nH]c3=O)cc2)cc1	3	-2	39	8	-4	2
Cc1ccc(C)c2[nH]c(=O)c(C(c3nnnn3Cc3ccccc3)N3CCc4ccccc4C3)cc12 (centres undefined)	46	4	-32	67*	66*	34
O=c1[nH]c(=S)ccn1C1OC(CO)C(O)C1O (centres undefined)	10	-5	4	-5	-21	-6
COc1ccc(/C=C/c2nc(-c3ccccc3O)n[nH]2)cc1	95*	-6	-58	22	96*	93*
c1ccc(-c2cc(-c3ccccc3)ncn2)cc1	1	6	11	-13	-13	1
CC(=O)Nc1cccc(C(=O)OCC(=O)NCc2ccc(F)cc2)c1	0	13	7	-17	-21	1
CN1CCc2c(sc(NC(=O)c3ccc(C(=O)c4ccccc4)cc3)c2C(N)=O)C1	-6	7	-13	44*	3	4
COc1ccc(CCN(C)C(=O)c2ccc(C)c(S(=O)(=O)N3CCCCC3)c2)cc1OC	-7	9	-4	-14	-9	1
O=C(O)c1cc(O)c2c(c1)[C@@H]([C@H]1c3cc(C(=O)O)cc(O)c3C(=O)c3c(O[C@@H]4O[C@H](CO)[C@@H](O)[C@H](O)[C@H]4O)cccc31)c1cccc(OC3O[C@H](CO)[C@@H](O)[C@H](O)[C@H]3O)c1C2=O (some centres undefined)	-80	?	13	95*	-82	18
O=c1c(N=Nc2ccccc2)c[nH]n1-c1ccccc1	.	.	54*	.	.	.
O=C1COc2ccc(C(=O)COC(=O)Cc3c(F)cccc3Cl)cc2N1	12	-2	-239	14	-24	-2
CC(O)Cn1c(N2CCCC2)nc2c1c(=O)[nH]c(=O)n2C (centres undefined)	-2	-8	2	9	-5	-4
Oc1ccc(/C=N/N2CCCCC2)cc1O	-3	4	45*	2	-2	-11

Screening results: PubChem, Sanford-Burnham Center for Chemical Genomics
